Reference: ChEMBL document CHEMBL5724801, “EUbOPEN Chemogenomics Library - Multiplex” (2024)
Where “and” joins values, the source holds several entries; their conditions need not be identical. Identical values can stand only once.

Test system: U2OS
Assay: Multiplex assay against U2OS
Assay type: toxicity, cell-based
Details: human
In short: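 Per cents of healthy-nucleus cells form the tubulin, mitochondrial-mass and membrane-permeability phenotype values. Live cells were stained at seeding with Hoechst33342, BioTracker Green Microtubule Cytoskeleton Dye, MitoTracker Red and Annexin V Alexa Fluor 680. After compound addition they were imaged on a CQ1 microscope at 37°C and 5% CO2, and CellPathfinder machine-learning gating split them into Hoechst high-intensity objects or normal cells, normal cells into healthy, pyknosed or fragmented nuclei, and pyknosed cells into mitotic or apoptotic.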

[1] = 12 h, 10 µM, compound concentration 10 uM
[2] = 24 h, 10 µM, compound concentration 10 uM
[3] = 48 h, 10 µM, compound concentration 10 uM
[4] = 12 h, 1 µM, compound concentration 1 uM
[5] = 24 h, 1 µM, compound concentration 1 uM
[6] = 48 h, 1 µM, compound concentration 1 uM

CC(=O)O[C@H]1C(=O)[C@@]2(C)[C@H]([C@H](OC(=O)c3ccccc3)[C@]3(O)C[C@H](OC(=O)[C@H](O)[C@@H](NC(=O)c4ccccc4)c4ccccc4)C(C)=C1C3(C)C)[C@]1(OC(C)=O)CO[C@@H]1C[C@@H]2O [PACLITAXEL]
Population Apoptotic (%) [1]: 64% and 71% | Population Fragmented Nuclei (%) [1]: 28% and 16% | Population Healthy Nuclei (%) [1]: 46% and 60% | Population Hoechst High Intensity Objects (%) [1]: 8% and 3% | Population Membrane Permeable-Phenotype (%) [1]: 23% and 10% | Population Mitochondria Different-Phenotype (%) [1]: 25% and 30% | Population Mitotic Cells (%) [1]: 35% and 28% | Population Normal (%) [1]: 91% and 96% | Population Pyknosed Nuclei (%) [1]: 24% and 23% | Population Tubulin-Different-Phenotype (%) [1]: 16% and 14% | Total Cell Count [1]: 200 and 94 | Population Apoptotic (%) [2]: 69% and 58% | Population Fragmented Nuclei (%) [2]: 33% and 25% | Population Healthy Nuclei (%) [2]: 36% and 48% | Population Hoechst High Intensity Objects (%) [2]: 4% | Population Membrane Permeable-Phenotype (%) [2]: 21% and 15% | Population Mitochondria Different-Phenotype (%) [2]: 44% and 34% | Population Mitotic Cells (%) [2]: 30% and 41% | Population Normal (%) [2]: 95% | Population Pyknosed Nuclei (%) [2]: 29% and 26% | Population Tubulin-Different-Phenotype (%) [2]: 13% and 18% | Total Cell Count [2]: 198 and 95 | Population Apoptotic (%) [3]: 76% and 70% | Population Fragmented Nuclei (%) [3]: 35% and 27% | Population Healthy Nuclei (%) [3]: 30% and 31% | Population Hoechst High Intensity Objects (%) [3]: 12% and 8% | Population Membrane Permeable-Phenotype (%) [3]: 27% and 14% | Population Mitochondria Different-Phenotype (%) [3]: 29% and 50% | Population Mitotic Cells (%) [3]: 23% and 29% | Population Normal (%) [3]: 87% and 91% | Population Pyknosed Nuclei (%) [3]: 33% and 41% | Population Tubulin-Different-Phenotype (%) [3]: 16% and 25% | Total Cell Count [3]: 203 and 98

CCOc1c2c(c(OCC)c3ncccc13)CN(c1ccc(CS(=O)(=O)NC(=O)Cc3ccccc3OC)cc1C)C2=O
Population Apoptotic (%) [4]: 64% and 100% | Population Fragmented Nuclei (%) [4]: 22% and 13% | Population Healthy Nuclei (%) [4]: 70% and 82% | Population Hoechst High Intensity Objects (%) [4]: 2% and 1% | Population Membrane Permeable-Phenotype (%) [4]: 7% and 9% | Population Mitochondria Different-Phenotype (%) [4]: 3% | Population Normal (%) [4]: 97% and 98% | Population Pyknosed Nuclei (%) [4]: 7% and 4% | Population Tubulin-Different-Phenotype (%) [4]: 2% and 6% | Total Cell Count [4]: 189 and 93 | Population Apoptotic (%) [1]: 81% and 80% | Population Fragmented Nuclei (%) [1]: 30% and 21% | Population Healthy Nuclei (%) [1]: 63% and 75% | Population Hoechst High Intensity Objects (%) [1]: 2% | Population Membrane Permeable-Phenotype (%) [1]: 5% and 8% | Population Mitochondria Different-Phenotype (%) [1]: 3% and 6% | Population Mitotic Cells (%) [1]: 18% and 20% | Population Normal (%) [1]: 97% | Population Pyknosed Nuclei (%) [1]: 6% and 3% | Population Tubulin-Different-Phenotype (%) [1]: 2% and 3% | Total Cell Count [1]: 248 and 136 | Population Apoptotic (%) [5]: 80% and 100% | Population Fragmented Nuclei (%) [5]: 21% and 19% | Population Healthy Nuclei (%) [5]: 71% and 76% | Population Hoechst High Intensity Objects (%) [5]: 3% and 1% | Population Membrane Permeable-Phenotype (%) [5]: 4% and 7% | Population Mitochondria Different-Phenotype (%) [5]: 0% and 4% | Population Mitotic Cells (%) [5]: 20% and 0% | Population Normal (%) [5]: 96% and 98% | Population Pyknosed Nuclei (%) [5]: 6% and 4% | Population Tubulin-Different-Phenotype (%) [5]: 1% and 4% | Total Cell Count [5]: 235 and 125 | Population Apoptotic (%) [2]: 76% and 100% | Population Fragmented Nuclei (%) [2]: 27% and 17% | Population Healthy Nuclei (%) [2]: 61% and 76% | Population Hoechst High Intensity Objects (%) [2]: 3% and 0% | Population Membrane Permeable-Phenotype (%) [2]: 6% | Population Mitochondria Different-Phenotype (%) [2]: 2% | Population Mitotic Cells (%) [2]: 23% and 0% | Population Normal (%) [2]: 96% and 99% | Population Pyknosed Nuclei (%) [2]: 10% and 5% | Population Tubulin-Different-Phenotype (%) [2]: 1% and 5% | Total Cell Count [2]: 285 and 152 | Population Apoptotic (%) [6]: 85% and 100% | Population Fragmented Nuclei (%) [6]: 19% and 17% | Population Healthy Nuclei (%) [6]: 74% and 79% | Population Hoechst High Intensity Objects (%) [6]: 2% and 4% | Population Membrane Permeable-Phenotype (%) [6]: 3% and 7% | Population Mitochondria Different-Phenotype (%) [6]: 1% and 3% | Population Mitotic Cells (%) [6]: 15% and 0% | Population Normal (%) [6]: 97% and 95% | Population Pyknosed Nuclei (%) [6]: 5% and 2% | Population Tubulin-Different-Phenotype (%) [6]: 2% and 5% | Total Cell Count [6]: 344 and 167 | Population Apoptotic (%) [3]: 91% and 100% | Population Fragmented Nuclei (%) [3]: 19% and 18% | Population Healthy Nuclei (%) [3]: 71% and 74% | Population Hoechst High Intensity Objects (%) [3]: 2% | Population Membrane Permeable-Phenotype (%) [3]: 5% and 8% | Population Mitochondria Different-Phenotype (%) [3]: 1% and 4% | Population Mitotic Cells (%) [3]: 8% and 0% | Population Normal (%) [3]: 97% | Population Pyknosed Nuclei (%) [3]: 9% and 6% | Population Tubulin-Different-Phenotype (%) [3]: 2% and 3% | Total Cell Count [3]: 385 and 236
